The source made the active and inactive calls. No cut-off for these calls is given here.
Key:
[1] = Cytotoxicity against HEK293T cells expressing FXR and beta-lactamase genes assessed as inhibition of cell viability at 40 uM after 16 hrs by CellTiter-Glo luminescent assay relative to control; assay type: cell-based, HEK-293T; conditions: human, read-out: INH
Procedure, shortened: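 Viability run alongside the agonist assay in the same GeneBLAzer FXR HEK 293T cells: 20,000 cells/well in phenol red-free DMEM with 2% charcoal/dextran-treated FBS, 0.5% DMSO, 16 h at 37°C. Cooled 20 min, then CellTiter-Glo added for 20 min in dark; luminescence read.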

[2] = molecular target: T1, Bile acid receptor (Homo sapiens) (UniProt Q96RI1); test: Antagonist activity at human GST-tagged FXR at 13.3 uM after 20 mins by TR-FRET assay relative to control
T1 sequence (whole entry): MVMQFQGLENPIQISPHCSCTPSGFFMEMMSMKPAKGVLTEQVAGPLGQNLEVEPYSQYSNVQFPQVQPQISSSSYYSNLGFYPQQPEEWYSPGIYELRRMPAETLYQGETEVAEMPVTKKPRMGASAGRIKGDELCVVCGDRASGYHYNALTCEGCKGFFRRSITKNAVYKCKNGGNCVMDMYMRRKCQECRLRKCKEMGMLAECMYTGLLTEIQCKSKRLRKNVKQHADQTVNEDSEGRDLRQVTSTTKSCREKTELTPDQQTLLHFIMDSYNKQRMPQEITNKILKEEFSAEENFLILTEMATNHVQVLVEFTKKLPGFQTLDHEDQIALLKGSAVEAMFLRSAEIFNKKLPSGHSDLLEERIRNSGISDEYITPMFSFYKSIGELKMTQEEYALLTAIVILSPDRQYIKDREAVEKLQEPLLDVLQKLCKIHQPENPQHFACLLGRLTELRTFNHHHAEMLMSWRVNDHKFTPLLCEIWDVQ

[3] = molecular target: T1, Bile acid receptor (Homo sapiens); test: Inhibition of GW4064-induced transactivation of FXR (unknown origin) expressed in HEK293T cells at 40 uM after 16 hrs by beta-lactamase reporter gene assay relative to control; assay type: cell-based; conditions: HEK-293T
[4] = molecular target: T1, Bile acid receptor (Homo sapiens); test: Agonist activity at FXR (unknown origin) expressed in HEK293T cells after 16 hrs by beta-lactamase reporter gene assay relative to control; assay type: cell-based; conditions: HEK-293T
[5] = molecular target: T1, Bile acid receptor (Homo sapiens); test: Antagonist activity at human GST-tagged FXR at 493 nM after 20 mins by TR-FRET assay relative to control
[6] = molecular target: T1, Bile acid receptor (Homo sapiens); test: Antagonist activity at human GST-tagged FXR at 4.4 uM after 20 mins by TR-FRET assay relative to control
Bile acid receptor [7] = molecular target: T2, Bile acid receptor (Homo sapiens, UniProt Q96RI1); test: Inhibition of GW4064-induced transactivation of FXR (unknown origin) expressed in HEK293T cells after 16 hrs by beta-lactamase reporter gene assay; assay type: cell-based, HEK-293T
T2 sequence (Q96RI1 whole entry): T1 sequence (whole entry)

Bile acid receptor [8] = molecular target: T2, Bile acid receptor; test: Antagonist activity at human GST-tagged FXR after 20 mins by TR-FRET assay
[9] = molecular target: T1, Bile acid receptor (Homo sapiens); test: Agonist activity at human FXR
[10] = molecular target: T1, Bile acid receptor (Homo sapiens); test: Inhibition of GW4064-induced transactivation of FXR (unknown origin) expressed in HEK293T cells at 1 uM after 16 hrs by beta-lactamase reporter gene assay relative to control; assay type: cell-based; conditions: HEK-293T
[11] = molecular target: T1, Bile acid receptor (Homo sapiens); test: Antagonist activity at human GST-tagged FXR at 164 nM after 20 mins by TR-FRET assay relative to control
[12] = molecular target: T1, Bile acid receptor (Homo sapiens); test: Antagonist activity at human GST-tagged FXR at […] nM after 20 mins by TR-FRET assay relative to control
[13] = molecular target: T1, Bile acid receptor (Homo sapiens); test: Ratio of E16 IC50 to compound IC50 for human GST-tagged FXR after 20 mins by TR-FRET assay
[14] = molecular target: T1, Bile acid receptor (Homo sapiens); test: Antagonist activity at human GST-tagged FXR at 40 uM after 20 mins by TR-FRET assay relative to control

| SMILES | cytotoxicity at 16 h, 40 µM [1] [%] | inhibition [3] [%] | Activity [4] | Activity [9] | also measured |
| --- | --- | --- | --- | --- | --- |
| COCCc1nn(Cc2cccc(OC)c2)cc1C(=O)Nc1ccc(C)c(S(=O)(=O)N2CCOCC2)c1 | < 5 | 95.9 | inactive | – | inhibition [2]: 114% |
| Cc1ccc(-c2nn(CCCCO)cc2C(=O)Nc2ccc(C)c(S(=O)(=O)N3CCOCC3)c2)cc1 | 5.9 | 97.6 | inactive | – | inhibition [5]: 89.3% |
| C[C@H](CCC(=O)O)[C@H]1CC[C@H]2[C@@H]3CC[C@@H]4C[C@H](O)CC[C@]4(C)[C@H]3CC[C@]12C [LITHOCHOLIC ACID] | < 5 | – | – | – | – |
| Cc1ccc(NC(=O)c2cn(C(C)C)nc2-c2ccc(C(F)(F)F)cc2)cc1S(=O)(=O)N1CCOCC1 | 19.5 | 100 | inactive | – | inhibition [6]: 133% |
| Cc1ccc(NC(=O)c2c(C)nn(-c3ccccc3)c2C)cc1S(=O)(=O)N1CCOCC1 | 47.4 | 99 | – | inactive | inhibition [2]: 70.6%; IC50 (Bile acid receptor [7]): 11.8 µM; IC50 (Bile acid receptor [8]): 3.3 µM |
| O=C(Nc1cccc(S(=O)(=O)N2CCOCC2)c1)c1cn(-c2ccccc2)nc1-c1ccccc1 | 7.1 | 54.9 | – | inactive | inhibition [5]: 44.4% |
| Cc1ccc(-c2nn(C(C)C)cc2CNc2ccc(C)c(S(=O)(=O)N3CCOCC3)c2)cc1 | 10.5 | 36.8 | inactive | – | inhibition [2]: 99.5%; inhibition [10]: inactive |
| O=C(Nc1cccc(S(=O)(=O)N2CCOCC2)c1)c1cn(-c2ccccc2)nc1-c1ccc(F)cc1 | 16.3 | 42.6 | – | inactive | inhibition [5]: 53.3% |
| Cc1cccc(-n2ncc(C(=O)Nc3cccc(S(=O)(=O)N4CCOCC4)c3)c2C)c1 | < 5 | 66.9 | – | inactive | inhibition [2]: 85.1%; IC50 (Bile acid receptor [7]): 29.3 µM; IC50 (Bile acid receptor [8]): 6.6 µM |
| COc1cccc(Cn2cc(C(=O)Nc3ccc(C)c(S(=O)(=O)N4CCOCC4)c3)c(-c3ccc(C(F)(F)F)cc3)n2)c1 | < 5 | 97.6 | inactive | – | inhibition [11]: 109% |
| O=C(Nc1ccc(S(=O)(=O)N2CCOCC2)cc1)c1cn(-c2ccccc2)nc1-c1ccc(Cl)cc1 | < 5 | 20.6 | – | inactive | inhibition [12]: 17.8% |
| Cc1ccc(NC(=O)c2cnn(-c3cccnc3)c2)cc1S(=O)(=O)N1CCOCC1 | 27.9 | 16.1 | – | inactive | inhibition [2]: 18.8% |
| Cc1ccc(-c2nn(Cc3cccc(C(F)(F)F)c3)cc2C(=O)Nc2ccc(C)c(S(=O)(=O)N3CCOCC3)c2)cc1 | < 5 | 93.4 | inactive | – | inhibition [11]: 99.2% |
| Cc1ccc(-c2nn(-c3cccc(C(F)(F)F)c3)cc2C(=O)Nc2ccc(C)c(S(=O)(=O)N3CCOCC3)c2)cc1 | 7.3 | 54.8 | inactive | – | inhibition [11]: 77.5%; Ratio IC50 [13]: 3 |
| O=C(Nc1ccc(S(=O)(=O)N2CCOCC2)cc1)c1cn(-c2ccccc2)nc1-c1ccccc1 | 7.4 | 18.6 | – | inactive | inhibition [5]: 12.7% |
| Cc1ccc(-c2nn(-c3cccc(Cl)c3)cc2C(=O)Nc2ccc(C)c(S(=O)(=O)N3CCOCC3)c2)cc1 | < 5 | 60.6 | inactive | – | inhibition [11]: 99.3%; Ratio IC50 [13]: 3 |

| SMILES | cytotoxicity at 16 h, 40 µM [1] [%] | inhibition [3] [%] | Activity [4] | Activity [9] | also measured |
| --- | --- | --- | --- | --- | --- |
| CC(C)c1onc(-c2c(Cl)cccc2Cl)c1COc1ccc(/C=C/c2cccc(C(=O)O)c2)c(Cl)c1 | < 5 | – | – | – | – |
| O=C(Nc1ccc(S(=O)(=O)N2CCOCC2)cc1)c1cn(-c2ccccc2)nc1-c1ccc(F)cc1 | < 5 | 34.7 | – | inactive | inhibition [11]: 21.2% |
| Cc1ccc(NC(=O)c2cnn(-c3ccccc3)c2C(F)(F)F)cc1S(=O)(=O)N1CCOCC1 | 51.3 | 101 | – | inactive | inhibition [2]: 99.8%; IC50 (Bile acid receptor [7]): 11.8 µM; IC50 (Bile acid receptor [8]): 0.996 µM |
| COc1cccc(Cn2cc(C(=O)N(C)c3ccc(C)c(S(=O)(=O)N4CCOCC4)c3)c(-c3cccc(OC)c3)n2)c1 | 19.7 | 23.8 | inactive | – | inhibition [10]: inactive; inhibition [14]: 69.7% |
| COCCc1nn(C(C)C)cc1C(=O)Nc1ccc(C)c(S(=O)(=O)N2CCOCC2)c1 | < 5 | 62.5 | inactive | – | inhibition [14]: 98.2% |
| Cc1ccc(-c2nn(C(C)C)cc2C(=O)N(C)c2ccc(C)c(S(=O)(=O)N3CCOCC3)c2)cc1 | 15 | 86.4 | inactive | – | inhibition [10]: inactive; inhibition [14]: 133% |
| Cc1ccc(-c2nn(C(C)C)cc2C(=O)Nc2ccc(C)c(S(=O)(=O)N3CCOCC3)c2)cc1 | < 5 | 99.1 | inactive | – | inhibition [6]: 131% |
| COc1cccc(Cn2cc(C(=O)Nc3ccc(C)c(S(=O)(=O)N4CCOCC4)c3)c(C(C)C)n2)c1 | < 5 | 99.2 | inactive | – | inhibition [6]: 101% |
| COc1cccc(Cn2cc(C(=O)Nc3ccc(C)c(S(=O)(=O)N4CCOCC4)c3)c(-c3cccc(OC)c3)n2)c1 | < 5 | 89.4 | inactive | – | inhibition [5]: 114% |
| COc1cccc(Cn2cc(CNc3ccc(C)c(S(=O)(=O)N4CCOCC4)c3)c(C(C)C)n2)c1 | 13.9 | 64.8 | inactive | – | inhibition [6]: 72.5%; inhibition [10]: inactive |
| O=C(Nc1ccc(F)c(S(=O)(=O)N2CCOCC2)c1)c1cnn(-c2ccccc2)c1 | 27.4 | 80.3 | – | inactive | inhibition [2]: 83.8%; IC50 (Bile acid receptor [7]): 9.4 µM; IC50 (Bile acid receptor [8]): 8.3 µM |
| O=C(Nc1cccc(S(=O)(=O)N2CCOCC2)c1)c1cn(-c2ccccc2)nc1-c1ccc(Cl)cc1 | < 5 | 38.8 | – | inactive | inhibition [12]: 36.9% |
| Cc1ccc(-c2nn(-c3ccc(F)cc3)cc2C(=O)Nc2ccc(C)c(S(=O)(=O)N3CCOCC3)c2)cc1 | 18.5 | 72 | inactive | – | inhibition [5]: 95%; Ratio IC50 [13]: 3 |
| Cc1ccc(-c2nn(-c3ccccc3)cc2C(=O)Nc2ccc(C)c(S(=O)(=O)N3CCOCC3)c2)cc1 | 17.9 | 77.2 | – | inactive | inhibition [11]: 100% |
| Cc1ccc(-c2nn(-c3ccccc3)cc2C(=O)Nc2cccc(S(=O)(=O)N3CCOCC3)c2)cc1 | 5.4 | 32.8 | – | inactive | inhibition [5]: 27.5% |
| Cc1ccc(-c2nn(-c3ccc(Cl)cc3Cl)cc2C(=O)Nc2ccc(C)c(S(=O)(=O)N3CCOCC3)c2)cc1 | < 5 | 89.9 | inactive | – | inhibition [11]: 120%; Ratio IC50 [13]: 3 |

— ChEMBL document CHEMBL3259745, “Identification of trisubstituted-pyrazol carboxamide analogs as novel and potent antagonists of farnesoid X receptor” (Bioorg Med Chem, 2014)
